Data taken from ChEMBL document CHEMBL4138208, “Targeting tubulin polymerization by novel 7-aryl-pyrroloquinolinones: Synthesis, biological activity and SARs” (Eur J Med Chem, 2018).
Activity calls are given as the source filed them. No cut-off for these calls is given here.

Assays:
RS4-11 = test: Growth inhibition of human RS4:11 cells after 72 hrs by MTT assay; type: functional; conditions: RS4-11, 72 h
Jurkat = test: Growth inhibition of human Jurkat cells after 72 hrs by MTT assay; type: functional
HT-29 = test: Growth inhibition of human HT-29 cells after 72 hrs by MTT assay; type: functional; conditions: HT-29, 72 h
HeLa [1] = test: Growth inhibition of human HeLa cells after 72 hrs by MTT assay; type: functional
A549 = test: Growth inhibition of human A549 cells after 72 hrs by MTT assay; type: functional; conditions: A549, 72 h
MDA-MB-231 = test: Growth inhibition of human MDA-MB-231 cells after 72 hrs by MTT assay; type: functional; conditions: MDA-MB-231, 72 h
Kasumi 1 = test: Growth inhibition of human Kasumi-1 cells after 72 hrs by MTT assay; type: functional; conditions: Kasumi 1, 72 h
HeLa [2] = test: Cell cycle arrest in human HeLa cells assessed as accumulation at G2/M phase after 24 hrs by propidium iodide staining-based flow cytometric analysis; type: functional
Method in brief: (§1)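 HeLa cells (5 × 10^5) exposed to graded compound concentrations for 24 h, fixed in ice-cold 70% ethanol, then lysed in buffer with RNase A and 0.1% Triton X-100. DNA stained with propidium iodide and phase distribution read by flow cytometry. Mean of two independent experiments ± SEM.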

HeLa [3] = test: Cell cycle arrest in human HeLa cells assessed as accumulation at G1 phase after 24 hrs by propidium iodide staining-based flow cytometric analysis; type: functional; method in brief: as §1
HeLa [4] = test: Cell cycle arrest in human HeLa cells assessed as accumulation at S phase after 24 hrs by propidium iodide staining-based flow cytometric analysis; type: functional; method in brief: as §1
CCRF-CEM [5] = test: Cytotoxicity against human CEM cells after 72 hrs by MTT assay; type: functional, cell-based
Method in brief: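 Cells seeded at 8 × 10^3 per well and preincubated 18 h at 37 °C, 5% CO2. Leukemia lines were in RPMI-1640 and adherent lines in DMEM, each with 10% FBS plus penicillin/streptomycin. Medium replaced with compound at varying concentrations, in triplicate, for 72 h.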

CCRF-CEM [6] = test: Cytotoxicity against human multidrug-resistant CEM/VBL100 cells after 72 hrs by MTT assay; type: functional, cell-based
Method in brief: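 CEMVbl-100 (vinblastine-selected, P-gp-overexpressing) cells maintained in RPMI-1640 containing 100 ng/mL vinblastine. Seeded at 8 × 10^3 per well, preincubated 18 h, then exposed in triplicate to varying concentrations for 72 h. Viability read by MTT. IC50 taken as mean ± SEM of three separate experiments.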

Bos taurus = organism: Bos taurus; test: Inhibition of [3H]colchicine binding to bovine brain tubulin at 1 to 5 uM by DEAE-cellulose filter method relative to control
HeLa [7] = test: Induction of ROS production in human HeLa cells at 0.1 to 1 uM after 12 to 24 hrs by H2DCFDA staining based flow cytometric analysis; type: functional, cell-based
Method in brief: (§2)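 HeLa cells exposed for 6, 12, 24 or 48 h. Stained either with JC-1 to read mitochondrial membrane potential or with H2-DCFDA to read ROS, then analysed by flow cytometry. Mean ± SEM of three independent experiments.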

HeLa [8] = test: Induction of mitochondrial membrane depolarization in human HeLa cells at 0.1 to 1 uM by JC-1 staining based flow cytometric analysis; type: functional, cell-based; conditions: TDE = time-dependent effect; method in brief: as §2
HeLa [9] = test: Induction of apoptosis in human HeLa cells assessed as decrease in Mcl-1 levels at 0.1 to 1 uM after 24 hrs by Western blot analysis; type: functional, cell-based
Method in brief: (§3)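 HeLa cells treated for the stated times (24 or 48 h), washed in cold PBS and lysed on ice for 30 min. Lysate cleared at 15000 × g, 4 °C. 10 µg protein run on SDS-PAGE and blotted to PVDF, blocked in 5% BSA. Primary antibodies 2 h at room temperature, then peroxidase secondary 60 min, ECL detection. Membranes stripped and reprobed for γ-tubulin as loading control.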

[10] = target: Cyclin-dependent kinase 1 (Homo sapiens) (UniProt P06493); test: Inhibition of cdc2 phosphorylation at Y15 in human HeLa cells at 0.1 to 1 uM after 24 to 48 hrs by Western blot analysis; type: cell-based; method in brief: as §3
Chain of Cyclin-dependent kinase 1 (Homo sapiens) (P06493 whole entry, looked up): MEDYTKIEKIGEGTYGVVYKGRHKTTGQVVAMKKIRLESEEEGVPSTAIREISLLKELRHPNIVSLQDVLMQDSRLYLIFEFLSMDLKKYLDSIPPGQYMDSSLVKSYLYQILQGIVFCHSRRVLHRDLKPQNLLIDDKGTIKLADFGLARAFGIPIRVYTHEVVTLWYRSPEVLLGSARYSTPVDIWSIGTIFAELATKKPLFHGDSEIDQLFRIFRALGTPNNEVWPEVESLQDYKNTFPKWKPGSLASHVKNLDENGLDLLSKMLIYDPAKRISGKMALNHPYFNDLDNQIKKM

[11] = target: T1, M-phase inducer phosphatase 3 (Homo sapiens) (UniProt P30307); test: Inhibition of cdc25c phosphorylation in human HeLa cells at 0.1 to 1 uM after 24 to 48 hrs by Western blot analysis; type: cell-based; method in brief: as §3
T1 sequence (whole entry): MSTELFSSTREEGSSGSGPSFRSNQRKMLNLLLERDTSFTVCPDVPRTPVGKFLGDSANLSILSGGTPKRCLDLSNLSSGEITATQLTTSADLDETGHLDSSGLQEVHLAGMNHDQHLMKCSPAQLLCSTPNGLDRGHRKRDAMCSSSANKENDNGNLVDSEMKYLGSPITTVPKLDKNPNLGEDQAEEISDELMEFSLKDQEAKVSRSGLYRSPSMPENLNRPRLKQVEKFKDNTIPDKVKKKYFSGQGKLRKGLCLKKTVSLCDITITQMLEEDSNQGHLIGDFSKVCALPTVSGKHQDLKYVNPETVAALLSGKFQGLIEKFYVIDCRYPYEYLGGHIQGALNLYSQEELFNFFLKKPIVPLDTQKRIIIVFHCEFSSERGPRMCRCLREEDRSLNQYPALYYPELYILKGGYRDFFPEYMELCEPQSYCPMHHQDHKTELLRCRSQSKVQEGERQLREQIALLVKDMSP

HeLa [12] = test: Induction of apoptosis in human HeLa cells assessed as decrease in Bcl-2 levels at 0.1 to 1 uM after 24 hrs by Western blot analysis; type: functional, cell-based; method in brief: as §3
HeLa [13] = test: Cell cycle arrest in human HeLa cells assessed as decrease in phosphatase cdc25c expression at 0.1 to 1 uM after 24 to 48 hrs by Western blot analysis; type: functional, cell-based; method in brief: as §3
HeLa [14] = test: Induction of apoptosis in human HeLa cells at 0.1 uM after 24 to 48 hrs by propidium iodide/annexin V/FITC staining-based flow cytometric analysis; type: functional, cell-based
Method in brief: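 A549 or HeLa cells treated for 24 or 48 h. Cells harvested, double-stained with annexin-V-FITC and propidium iodide, and analysed by flow cytometry for phosphatidylserine exposure. Mean ± SEM of three independent experiments.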

SMILES	GI50 (RS4-11) [nM]	GI50 (Jurkat) [nM]	GI50 (HT-29) [nM]	GI50 (HeLa [1]) [nM]	GI50 (A549) [nM]	GI50 (MDA-MB-231) [nM]	GI50 (Kasumi 1) [nM]	further results
CCn1ccc2c3c(=O)cc(-c4ccc5ccccc5c4)[nH]c3ccc21	22	32	376	714	744	465	396	
CCn1ccc2c3c(=O)cc(-c4ccc5c(c4)CCCC5)[nH]c3ccc21								Activity (HeLa [2]): Active; Activity (HeLa [3]): Active; Activity (HeLa [4]): Active
CCCCCCCCCCCCCCCCCCn1ccc2c3c(=O)cc(C)[nH]c3ccc21	> 10000	> 10000	> 10000	2380	3400	> 10000	> 10000	
CC[C@]1(O)C[C@@H]2CN(CCc3c([nH]c4ccccc34)[C@@](C(=O)OC)(c3cc4c(cc3OC)N(C)[C@H]3[C@@](O)(C(=O)OC)[C@H](OC(C)=O)[C@]5(CC)C=CCN6CC[C@]43[C@@H]65)C2)C1 [VINBLASTINE]								IC50 (CCRF-CEM [5]): 1.5 nM; IC50 (CCRF-CEM [6]): 285 nM
O=C1C=C(c2ccccc2)Nc2cccc3ccn1c23	> 10000	> 10000	> 10000	> 10000	> 10000	> 10000	> 10000	
CCCCCCCCCCCCCCCCCCn1ccc2c3c(=O)cc(-c4ccccc4)[nH]c3ccc21	> 10000	> 10000	> 10000	8350	820	5360	> 10000	
CCn1ccc2ccc3[nH]c(-c4ccccc4)cc(=O)c3c21	13	27	16	49	7.1	641	30	inhibition (Bos taurus): 24%
CCn1ccc2c3c(=O)cc(-c4ccc5c(c4)OCO5)[nH]c3ccc21								IC50 (CCRF-CEM [5]): 27.8 nM; Activity (HeLa [7]): Active; Activity (HeLa [8]): Tde; Activity (HeLa [2]): Active; Activity (HeLa [9]): Active; Activity (HeLa [3]): Active; Activity (HeLa [4]): Active; inhibition [10]: Active; IC50 (CCRF-CEM [6]): 3.7 nM; inhibition [11]: Active; Activity (HeLa [12]): Active; Activity (HeLa [13]): Active
CCn1ccc2c3c(=O)cc(-c4cccc5ccccc45)[nH]c3ccc21								IC50 (CCRF-CEM [5]): 29.8 nM; Activity (HeLa [2]): Active; Activity (HeLa [3]): Active; Activity (HeLa [4]): Active; IC50 (CCRF-CEM [6]): 2.3 nM
CCn1ccc2ccc3c(=O)cc(-c4ccccc4)[nH]c3c21	> 10000	> 10000	> 10000	5920	9590	> 10000	> 10000	
CCn1ccc2cc3c(=O)cc(-c4ccccc4)[nH]c3cc21	13	27	16	49	7.1	641	30	inhibition (Bos taurus): 24%
COc1ccc(/C=C\c2cc(OC)c(OC)c(OC)c2)cc1O								Activity (HeLa [14]): Active
